Data reported in ChEMBL document CHEMBL3393009 (J Med Chem, 2015).
pIC50: −log10 of the molar value. The source made the active and inactive calls. No cut-off for these calls is given here.

Columns and labels:
[1] = Oral bioavailability in non-human primate at 5 mg/kg; assay type: ADME, organism-based; conditions: monkey, in vivo
[2] = Tmax in rat at 5 mg/kg, po; assay type: ADME, organism-based; parameters: dose 5 mg/kg, route oral; conditions: in vivo
Rattus norvegicus [3] = assay: Drug coverage index, ratio fAUC in Wistar Han rat at 60 mg/kg, po bid for 14 days to IC50 for LRRK2 […] phosphorylation in Wistar Han rat brain at 6 to 60 mg/kg, po bid for 14 days; assay type: ADME, organism-based; conditions: in vivo, 336 h
Outline: (§1)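 Wistar Han rats (200–300 g, 8–11 weeks old) were dosed by oral gavage twice daily for 14 days. Vehicle was 10% propylene glycol/20% PEG400/70% 9.5% methocellulose.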

[4] = molecular target: T1, Leucine-rich repeat serine/threonine-protein kinase 2 (Homo sapiens, UniProt Q5S007); assay: Inhibition of full length LRRK2 (unknown origin) expressed in HEK293 cells assessed as reduction in S935 phosphorylation incubated for 90 mins by ELISA method; assay type: cell-based
T1 sequence (Q5S007 whole entry): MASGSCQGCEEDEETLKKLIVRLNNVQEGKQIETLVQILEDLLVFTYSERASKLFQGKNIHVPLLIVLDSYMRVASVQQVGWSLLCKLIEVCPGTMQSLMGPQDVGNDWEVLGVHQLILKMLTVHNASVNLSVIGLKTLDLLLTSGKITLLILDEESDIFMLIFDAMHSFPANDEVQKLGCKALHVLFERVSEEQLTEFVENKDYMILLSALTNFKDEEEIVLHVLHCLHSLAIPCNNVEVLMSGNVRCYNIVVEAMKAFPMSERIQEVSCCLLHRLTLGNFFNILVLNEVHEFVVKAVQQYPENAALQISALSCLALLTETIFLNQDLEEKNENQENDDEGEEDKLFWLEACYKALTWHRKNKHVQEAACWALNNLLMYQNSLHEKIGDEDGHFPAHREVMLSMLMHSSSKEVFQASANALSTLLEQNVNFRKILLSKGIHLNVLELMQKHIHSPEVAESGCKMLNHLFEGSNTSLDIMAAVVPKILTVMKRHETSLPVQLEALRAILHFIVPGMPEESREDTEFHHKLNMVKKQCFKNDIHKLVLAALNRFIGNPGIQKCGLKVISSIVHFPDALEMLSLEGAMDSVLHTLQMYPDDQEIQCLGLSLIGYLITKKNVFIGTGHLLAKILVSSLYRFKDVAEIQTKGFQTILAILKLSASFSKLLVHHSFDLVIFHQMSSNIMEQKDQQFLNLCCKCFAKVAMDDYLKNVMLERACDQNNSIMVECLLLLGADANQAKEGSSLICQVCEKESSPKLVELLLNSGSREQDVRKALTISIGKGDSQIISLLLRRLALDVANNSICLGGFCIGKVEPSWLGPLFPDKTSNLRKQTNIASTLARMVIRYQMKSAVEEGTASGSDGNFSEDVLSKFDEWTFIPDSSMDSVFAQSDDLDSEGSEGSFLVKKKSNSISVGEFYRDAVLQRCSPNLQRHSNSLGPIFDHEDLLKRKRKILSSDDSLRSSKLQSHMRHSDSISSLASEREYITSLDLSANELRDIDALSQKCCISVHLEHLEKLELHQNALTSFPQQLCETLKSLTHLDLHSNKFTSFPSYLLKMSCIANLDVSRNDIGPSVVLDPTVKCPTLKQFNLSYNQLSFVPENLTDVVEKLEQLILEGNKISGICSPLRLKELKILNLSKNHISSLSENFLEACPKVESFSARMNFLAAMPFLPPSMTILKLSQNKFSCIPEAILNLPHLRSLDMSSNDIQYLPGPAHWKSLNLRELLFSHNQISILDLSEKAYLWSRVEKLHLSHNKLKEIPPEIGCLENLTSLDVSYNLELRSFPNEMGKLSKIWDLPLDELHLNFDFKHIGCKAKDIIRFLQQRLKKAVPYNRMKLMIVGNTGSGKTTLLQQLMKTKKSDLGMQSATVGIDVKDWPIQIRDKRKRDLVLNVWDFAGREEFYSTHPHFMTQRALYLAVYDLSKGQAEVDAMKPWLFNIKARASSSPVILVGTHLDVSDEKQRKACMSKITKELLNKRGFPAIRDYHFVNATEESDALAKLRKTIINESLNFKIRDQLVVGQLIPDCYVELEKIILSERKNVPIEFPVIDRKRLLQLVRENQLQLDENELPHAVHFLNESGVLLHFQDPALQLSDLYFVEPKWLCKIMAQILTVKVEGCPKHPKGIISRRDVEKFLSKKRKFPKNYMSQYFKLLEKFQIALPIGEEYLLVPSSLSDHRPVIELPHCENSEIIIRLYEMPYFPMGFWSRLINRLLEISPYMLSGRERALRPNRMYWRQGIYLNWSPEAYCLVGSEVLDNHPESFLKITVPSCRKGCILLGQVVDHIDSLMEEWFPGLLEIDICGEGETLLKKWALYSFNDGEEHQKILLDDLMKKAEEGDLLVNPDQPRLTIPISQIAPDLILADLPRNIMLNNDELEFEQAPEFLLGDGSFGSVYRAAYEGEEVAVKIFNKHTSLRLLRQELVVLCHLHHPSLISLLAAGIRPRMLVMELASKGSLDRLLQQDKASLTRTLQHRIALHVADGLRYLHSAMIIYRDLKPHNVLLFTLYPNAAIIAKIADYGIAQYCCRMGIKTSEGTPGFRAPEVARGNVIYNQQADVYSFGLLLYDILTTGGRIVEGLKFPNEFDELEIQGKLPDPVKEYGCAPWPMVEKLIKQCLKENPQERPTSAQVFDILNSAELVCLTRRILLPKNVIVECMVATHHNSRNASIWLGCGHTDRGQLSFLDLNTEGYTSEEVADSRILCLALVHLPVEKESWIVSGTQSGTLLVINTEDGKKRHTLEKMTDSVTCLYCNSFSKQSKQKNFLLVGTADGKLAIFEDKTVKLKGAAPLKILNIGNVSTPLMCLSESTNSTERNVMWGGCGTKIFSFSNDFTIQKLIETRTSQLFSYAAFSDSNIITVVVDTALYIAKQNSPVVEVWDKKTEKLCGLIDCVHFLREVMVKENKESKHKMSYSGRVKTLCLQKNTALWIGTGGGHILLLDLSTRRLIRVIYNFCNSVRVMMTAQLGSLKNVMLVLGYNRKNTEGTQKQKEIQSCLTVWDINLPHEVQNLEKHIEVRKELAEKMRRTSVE

Rattus norvegicus [5] = assay: Toxicity in Wistar Han rat assessed as changes in clinical chemistry parameters at 6 to 60 mg/kg, po bid for 14 days; assay type: organism-based; parameters: dose 6-60 mg/kg, route oral; conditions: in vivo, 336 h
Outline: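 Wistar Han rats (200–300 g, 8–11 weeks) dosed by oral gavage twice daily for 14 days. Vehicle: 10% propylene glycol/20% PEG400/70% methylcellulose solution. RBC parameters, electrolytes, food consumption, body weight, clinical chemistry and urinary biomarkers recorded.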

[6] = molecular target: T2, Tyrosine-protein kinase JAK3 (Homo sapiens) (UniProt P52333); assay: Inhibition of JAK3 (JH1 domain-catalytic) (unknown origin) at 1 uM
T2 sequence (whole entry): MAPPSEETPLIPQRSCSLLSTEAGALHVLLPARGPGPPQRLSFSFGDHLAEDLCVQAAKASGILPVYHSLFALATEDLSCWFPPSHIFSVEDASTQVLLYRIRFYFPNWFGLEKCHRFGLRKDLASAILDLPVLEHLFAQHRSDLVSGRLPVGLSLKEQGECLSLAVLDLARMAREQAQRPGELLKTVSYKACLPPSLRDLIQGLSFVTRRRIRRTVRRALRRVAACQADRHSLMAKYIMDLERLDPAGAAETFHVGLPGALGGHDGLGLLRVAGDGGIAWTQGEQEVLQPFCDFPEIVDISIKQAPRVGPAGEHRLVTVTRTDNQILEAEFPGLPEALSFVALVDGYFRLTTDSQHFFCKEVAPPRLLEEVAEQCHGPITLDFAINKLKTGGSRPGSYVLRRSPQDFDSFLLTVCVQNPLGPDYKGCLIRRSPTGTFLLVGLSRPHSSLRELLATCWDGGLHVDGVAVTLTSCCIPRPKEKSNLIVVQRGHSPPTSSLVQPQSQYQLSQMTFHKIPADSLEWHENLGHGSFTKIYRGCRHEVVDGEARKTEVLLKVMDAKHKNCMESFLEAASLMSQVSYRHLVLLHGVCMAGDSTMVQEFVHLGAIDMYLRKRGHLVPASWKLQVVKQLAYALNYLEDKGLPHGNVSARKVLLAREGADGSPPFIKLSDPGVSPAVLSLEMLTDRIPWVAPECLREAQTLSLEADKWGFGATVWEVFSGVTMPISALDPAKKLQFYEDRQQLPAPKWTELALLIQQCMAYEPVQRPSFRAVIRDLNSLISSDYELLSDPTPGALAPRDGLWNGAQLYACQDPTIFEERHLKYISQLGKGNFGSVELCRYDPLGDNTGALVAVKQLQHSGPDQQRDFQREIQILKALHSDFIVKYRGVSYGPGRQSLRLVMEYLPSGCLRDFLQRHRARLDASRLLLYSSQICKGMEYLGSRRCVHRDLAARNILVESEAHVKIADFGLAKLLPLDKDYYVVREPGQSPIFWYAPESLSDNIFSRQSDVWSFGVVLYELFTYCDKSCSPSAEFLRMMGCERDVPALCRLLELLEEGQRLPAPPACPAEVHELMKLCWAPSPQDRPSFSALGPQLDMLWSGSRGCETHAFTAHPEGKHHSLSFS

Rattus norvegicus [7] = assay: fCmax in Wistar Han rat at 20 mg/kg, po bid for 14 days; assay type: ADME, organism-based; parameters: dose 20 mg/kg, route oral; conditions: in vivo, 336 h
Rattus norvegicus [8] = assay: Inhibition of LRRK2 […] phosphorylation in Wistar Han rat brain at 6 to 60 mg/kg, po bid for 14 days; assay type: functional; conditions: dose mg/kg 6-60
[9] = molecular target: T1, Leucine-rich repeat serine/threonine-protein kinase 2; assay: Inhibition of LRRK2 in human PBMCs by ActivX KiNativ method
Mus musculus = assay: Effect on total LRRK2 protein level in BAC-transgenic C57BL/6J mouse kidney at 3 to 100 mg/kg, sc measured after 90 mins post dose; assay type: ADME, organism-based; parameters: dose 3-100 mg/kg, route subcutaneous; conditions: in vivo, 1.5 h
[10] = Clearance in rat liver microsomes; assay type: ADME; conditions: read-out: CLH
[11] = Cmax in non-human primate at 5 mg/kg, po; assay type: ADME, organism-based; parameters: dose 5 mg/kg, route oral; conditions: monkey, in vivo
[12] = molecular target: T3, Serine/threonine-protein kinase 3 (Homo sapiens, UniProt Q13188); assay: Inhibition of human recombinant MST2 using Ser/Thr peptide 7 substrate after 45 mins by Z-Lyte assay
T3 sequence (Q13188 whole entry): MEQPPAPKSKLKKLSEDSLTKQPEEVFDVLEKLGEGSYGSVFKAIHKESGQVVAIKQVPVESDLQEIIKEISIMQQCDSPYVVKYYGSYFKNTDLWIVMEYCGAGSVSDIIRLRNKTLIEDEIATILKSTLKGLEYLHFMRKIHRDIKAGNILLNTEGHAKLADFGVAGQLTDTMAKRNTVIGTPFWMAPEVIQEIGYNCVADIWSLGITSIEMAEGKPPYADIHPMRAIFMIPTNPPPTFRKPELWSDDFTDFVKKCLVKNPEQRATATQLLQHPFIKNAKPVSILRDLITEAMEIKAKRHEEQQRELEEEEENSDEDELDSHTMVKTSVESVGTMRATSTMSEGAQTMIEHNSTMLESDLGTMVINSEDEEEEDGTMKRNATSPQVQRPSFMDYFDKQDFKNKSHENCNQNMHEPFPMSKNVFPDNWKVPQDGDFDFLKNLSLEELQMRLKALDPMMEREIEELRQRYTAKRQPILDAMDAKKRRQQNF

[13] = molecular target: T4, Tyrosine-protein kinase JAK1 (Homo sapiens, UniProt P23458); assay: Inhibition of JAK1 (JH2 domain-pseudokinase) (unknown origin) at 1 uM
T4 sequence (P23458 whole entry, the tested form may be a part): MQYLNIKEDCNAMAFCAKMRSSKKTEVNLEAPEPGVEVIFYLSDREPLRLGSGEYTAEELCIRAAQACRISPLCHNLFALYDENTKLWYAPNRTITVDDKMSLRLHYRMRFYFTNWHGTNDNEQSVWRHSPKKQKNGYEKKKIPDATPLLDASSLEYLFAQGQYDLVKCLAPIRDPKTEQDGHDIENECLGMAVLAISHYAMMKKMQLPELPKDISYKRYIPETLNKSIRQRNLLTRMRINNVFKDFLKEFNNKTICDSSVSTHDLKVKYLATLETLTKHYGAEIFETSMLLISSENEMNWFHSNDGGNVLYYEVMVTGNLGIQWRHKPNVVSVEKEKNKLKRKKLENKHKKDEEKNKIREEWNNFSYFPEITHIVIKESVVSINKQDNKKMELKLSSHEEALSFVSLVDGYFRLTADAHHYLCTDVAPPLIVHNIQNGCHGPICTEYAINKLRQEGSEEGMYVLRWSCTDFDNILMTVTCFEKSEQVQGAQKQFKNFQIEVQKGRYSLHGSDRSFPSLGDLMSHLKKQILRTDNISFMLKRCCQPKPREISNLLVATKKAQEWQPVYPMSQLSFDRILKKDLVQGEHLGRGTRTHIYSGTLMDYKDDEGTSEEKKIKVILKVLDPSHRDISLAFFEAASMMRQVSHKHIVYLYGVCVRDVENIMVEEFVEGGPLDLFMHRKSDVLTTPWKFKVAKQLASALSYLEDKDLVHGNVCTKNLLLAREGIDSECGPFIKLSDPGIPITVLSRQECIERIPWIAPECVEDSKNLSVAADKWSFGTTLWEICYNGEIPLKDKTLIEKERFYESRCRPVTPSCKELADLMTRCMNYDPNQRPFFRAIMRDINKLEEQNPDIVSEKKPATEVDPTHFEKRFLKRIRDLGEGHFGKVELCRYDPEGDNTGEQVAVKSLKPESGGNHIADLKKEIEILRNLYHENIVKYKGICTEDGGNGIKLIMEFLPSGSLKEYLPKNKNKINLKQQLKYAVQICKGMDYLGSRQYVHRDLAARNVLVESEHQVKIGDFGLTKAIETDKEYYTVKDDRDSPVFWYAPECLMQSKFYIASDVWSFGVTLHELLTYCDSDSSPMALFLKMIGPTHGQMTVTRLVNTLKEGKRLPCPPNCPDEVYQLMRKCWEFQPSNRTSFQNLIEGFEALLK

[14] = molecular target: Serine/threonine-protein kinase 26 (Homo sapiens, UniProt Q9P289); assay: Inhibition of human recombinant MST4 using Ser/Thr peptide 7 substrate after 60 mins by Z-Lyte assay
Serine/threonine-protein kinase 26, sequence (Q9P289 whole entry): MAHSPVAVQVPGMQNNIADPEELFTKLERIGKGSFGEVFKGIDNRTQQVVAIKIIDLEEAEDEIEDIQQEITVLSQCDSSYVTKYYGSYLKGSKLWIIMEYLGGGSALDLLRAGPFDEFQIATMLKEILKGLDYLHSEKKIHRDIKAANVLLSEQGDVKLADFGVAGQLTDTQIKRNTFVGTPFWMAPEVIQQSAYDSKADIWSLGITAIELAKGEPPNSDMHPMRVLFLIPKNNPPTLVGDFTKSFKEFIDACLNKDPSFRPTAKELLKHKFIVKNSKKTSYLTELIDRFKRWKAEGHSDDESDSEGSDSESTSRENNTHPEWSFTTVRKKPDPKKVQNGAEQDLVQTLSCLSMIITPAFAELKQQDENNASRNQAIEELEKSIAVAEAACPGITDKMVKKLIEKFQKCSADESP
Outline: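 Z-Lyte FRET assay, final 2 μM Ser/Thr peptide 7, 75 μM ATP, 18 nM kinase. Buffer 50 mM HEPES (pH 7.0 for MST2, 7.5 for MST4), 10 mM MgCl2, 1 mM EGTA, 0.01% Brij-35. Stopped at 45 min (MST2) or 60 min (MST4). Excitation 400 nm, emission 445/520 ratio converted to percent phosphorylation for IC50.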

[15] = molecular target: T4, Tyrosine-protein kinase JAK1; assay: Inhibition of JAK1 (JH1 domain-catalytic) (unknown origin) at 1 uM
[16] = Drug coverage index, ratio fCmax in Wistar Han rat at 6 mg/kg, po bid for 14 days to IC50 for LRRK2 […] phosphorylation in Wistar Han rat brain at 6 to 60 mg/kg, po bid for 14 days; assay type: ADME, organism-based; conditions: in vivo, 336 h; outline: as §1

Question: For N#Cc1cccc(-c2c[nH]c3ncnc(N4CCOCC4)c23)c1, which bioavailability [1] is on record?
Answer: The bioavailability was 3.5%.

Question: What about the Tmax [2] of the same compound?
Answer: The Tmax was 30 min.

Question: And the Ratio (Rattus norvegicus [3])?
Answer: Its Ratio is 31.

Question: And the pIC50 [4]?
Answer: Its pIC50 is 7.60.

Question: What about the Activity (Rattus norvegicus [5]) of the same compound?
Answer: Its Activity is “Non-toxic”.

Question: What about the inhibition [6] of the same compound?
Answer: Its inhibition is “inactive”.

Question: What about the fCmax (Rattus norvegicus [7]) of the same compound?
Answer: Its fCmax is 380 nM.

Question: And the fIC50 (Rattus norvegicus [8])?
Answer: Its fIC50 is 15 nM.

Question: What about the pIC50 [9] of the same compound?
Answer: The pIC50 was 7.82.

Question: What about the Activity (Mus musculus) of the same compound?
Answer: The Activity was “Non-toxic”.

Question: And the CLint scaled [10]?
Answer: The CLint scaled was 131 mL/min/kg.

Question: And the Cmax [11]?
Answer: Its Cmax is 25 ng/mL.

Question: And the pIC50 [12]?
Answer: Its pIC50 is 7.66.

Question: And the inhibition [13]?
Answer: The inhibition was “inactive”.

Question: And the pIC50 [14]?
Answer: The pIC50 was 6.75.

Question: And the inhibition [15]?
Answer: The inhibition was “inactive”.

Question: What about the Ratio [16] of the same compound?
Answer: Its Ratio is 6.
